Data taken from ChEMBL document CHEMBL3351998, “Discovery of potent and specific dihydroisoxazole inhibitors of human transglutaminase 2” (J Med Chem, 2014).
Activity calls are given as the source filed them. The rule behind the calls is not given here.

Assays:
[1] = biological target: T1, Protein-glutamine gamma-glutamyltransferase K (Homo sapiens) (UniProt P22735); test: Inhibition of human transglutaminase 1 using ((benzyloxy)carbonyl)-L-glutaminyl-L-serine peptide substrate assessed as Kinh/Ki ratio by GDH coupled assay
T1 sequence (whole entry): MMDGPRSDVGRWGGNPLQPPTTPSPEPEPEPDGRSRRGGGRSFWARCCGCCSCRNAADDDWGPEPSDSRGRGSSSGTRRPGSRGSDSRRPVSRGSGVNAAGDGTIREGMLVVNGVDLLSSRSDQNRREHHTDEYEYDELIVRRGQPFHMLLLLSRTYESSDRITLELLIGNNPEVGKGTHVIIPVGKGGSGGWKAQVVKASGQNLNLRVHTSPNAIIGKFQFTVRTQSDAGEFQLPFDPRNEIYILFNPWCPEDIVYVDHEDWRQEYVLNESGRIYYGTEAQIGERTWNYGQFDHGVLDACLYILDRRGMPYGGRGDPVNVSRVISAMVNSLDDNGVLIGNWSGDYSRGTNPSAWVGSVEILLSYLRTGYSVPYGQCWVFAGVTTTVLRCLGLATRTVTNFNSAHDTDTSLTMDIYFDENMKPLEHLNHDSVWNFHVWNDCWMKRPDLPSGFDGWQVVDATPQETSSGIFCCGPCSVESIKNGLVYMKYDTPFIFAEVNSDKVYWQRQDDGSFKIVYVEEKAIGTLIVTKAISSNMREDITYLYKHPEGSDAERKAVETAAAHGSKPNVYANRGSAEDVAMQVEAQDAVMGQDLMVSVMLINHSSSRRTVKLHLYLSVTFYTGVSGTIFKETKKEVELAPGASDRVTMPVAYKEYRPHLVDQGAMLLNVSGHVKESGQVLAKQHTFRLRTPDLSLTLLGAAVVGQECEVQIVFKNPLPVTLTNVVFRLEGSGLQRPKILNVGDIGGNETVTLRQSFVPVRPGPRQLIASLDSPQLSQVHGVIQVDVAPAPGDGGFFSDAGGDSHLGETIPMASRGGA
Outline: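 Recombinant His-tagged human TG1 from E. coli Rosetta 2 pLysS, final ~0.37 μM, in 200 mM MOPS pH 7.2, 5 mM CaCl2, 10 mM α-ketoglutarate, 300 μM NADH, 36 U/mL GDH. Z-Gln-Ser at 20/40 mM. Inhibitors typically at 100/33.3/11.1/3.7 μM (1% DMSO), added after ≥5 min enzyme pre-equilibration. NADH loss read at 340 nm; progress curves fitted to exponential decay, kinh/Ki from irreversible model.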

[2] = biological target: T2, Protein-glutamine gamma-glutamyltransferase (Homo sapiens) (UniProt P21980); test: Inhibition of human transglutaminase 2 using ((benzyloxy)carbony l)-L-glutaminylglycine peptide substrate assessed as Kinh/Ki ratio by GDH coupled assay
T2 sequence (whole entry): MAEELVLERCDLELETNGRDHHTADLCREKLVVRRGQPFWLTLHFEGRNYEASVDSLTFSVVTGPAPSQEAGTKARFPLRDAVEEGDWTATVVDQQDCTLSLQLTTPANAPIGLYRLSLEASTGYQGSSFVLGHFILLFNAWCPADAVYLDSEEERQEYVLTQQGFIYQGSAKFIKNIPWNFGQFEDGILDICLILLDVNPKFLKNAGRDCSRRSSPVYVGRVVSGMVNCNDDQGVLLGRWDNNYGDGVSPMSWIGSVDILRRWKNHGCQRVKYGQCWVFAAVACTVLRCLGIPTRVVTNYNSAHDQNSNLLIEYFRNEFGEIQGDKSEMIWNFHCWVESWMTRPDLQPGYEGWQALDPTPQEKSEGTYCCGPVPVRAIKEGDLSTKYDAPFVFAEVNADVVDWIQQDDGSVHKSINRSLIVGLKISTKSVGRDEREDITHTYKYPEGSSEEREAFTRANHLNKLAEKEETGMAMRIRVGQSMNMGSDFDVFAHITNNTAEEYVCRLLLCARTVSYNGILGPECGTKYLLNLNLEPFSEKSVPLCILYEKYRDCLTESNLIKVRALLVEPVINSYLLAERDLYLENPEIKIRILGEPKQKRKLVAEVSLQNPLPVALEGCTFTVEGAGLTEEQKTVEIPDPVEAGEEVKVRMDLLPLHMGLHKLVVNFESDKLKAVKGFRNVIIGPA
Outline: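 Human TG2 (V224G variant) or codon-optimized murine TG2, E. coli-expressed, final ~0.34 and 0.22 μM respectively. Buffer: 200 mM MOPS pH 7.2, 5 mM CaCl2, 10 mM α-ketoglutarate, 300 μM NADH, 36 U/mL bovine GDH. Z-Gln-Gly at 10/20 mM. Inhibitors typically at 100/33.3/11.1/3.7 μM, 1% DMSO, added after ≥5 min pre-equilibration. A340 progress curves fitted to exponential decay; kinh/Ki from irreversible inhibition model.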

Row | Ratio [1] | Ratio [2] | SMILES
1 | 8.7 | 3.7 | C[C@H](OC(=O)N1CCC[C@@H]1C(=O)NC[C@@H]1CC(Br)=NO1)c1cnc2ccccc2c1
2 | 10.8 | 2.6 | O=C(NC[C@@H]1CC(Br)=NO1)[C@@H]1CCCN1C(=O)OCc1ccncc1
3 | 18.9 | 11.1 | O=C(NC[C@@H]1CC(Br)=NO1)[C@@H]1C=C(c2ccccc2)CN1C(=O)OCc1cnc2ccccc2c1
4 | 1.7 | inactive | COc1cccc(COC(=O)N2CCC[C@H]2C(=O)NC[C@@H]2CC(Br)=NO2)c1OC
5 | 4.3 | 4.6 | O=C(NC[C@@H]1CC(Br)=NO1)[C@@H]1CCCN1C(=O)OCc1cccnc1
6 | 15.4 | 1.6 | O=C(NC[C@@H]1CC(Br)=NO1)[C@@H]1CCCN1C(=O)OCc1cnc2ccccc2n1
7 | 13.6 | 14.4 | O=C(NC[C@@H]1CC(Br)=NO1)[C@@H]1CCN1C(=O)OCc1cnc2ccccc2c1
8 | 1.3 | 1.3 | O=C(C[C@@H]1CCCN1C(=O)OCc1cnc2ccccc2c1)NC[C@@H]1CC(Br)=NO1
9 | inactive | inactive | O=C(NC[C@@H]1CC(Br)=NO1)[C@@H]1CCCN1C(=O)OCc1nc2ccccc2[nH]1
10 | 3.1 | 2.6 | N[C@@H]1C[C@@H](C(=O)NC[C@@H]2CC(Br)=NO2)N(C(=O)OCc2cnc3ccccc3c2)C1
11 | 4.5 | 4.1 | O=C(NC[C@@H]1CC(Br)=NO1)[C@@H]1CCCN1C(=O)OCc1ccccc1
12 | 3.9 | 4.8 | O=C(NC[C@@H]1CC(Br)=NO1)[C@@H]1CCCN1C(=O)OCc1cccc(OCc2ccccc2)c1
13 | 7.1 | 10.1 | C#CCO[C@@H]1C[C@@H](C(=O)NC[C@@H]2CC(Br)=NO2)N(C(=O)OCc2cnc3ccccc3c2)C1
14 | 2.3 | 2.5 | CC(C)(C)OC(=O)N1CCC[C@H]1C(=O)NC[C@@H]1CC(Br)=NO1
15 | 38.7 | 52.2 | O=C(NC[C@@H]1CC(Br)=NO1)[C@@H]1C[C@@H](c2cccc(O)c2)CN1C(=O)OCc1cnc2ccccc2c1
16 | 17.2 | 17.7 | O=C(NC[C@@H]1CC(Br)=NO1)[C@@H]1C[C@H](c2ccccc2)CN1C(=O)OCc1cnc2ccccc2c1
17 | 15.4 | 12 | O=C(NC[C@@H]1CC(Br)=NO1)[C@@H]1C[C@@H](c2ccc(Cl)cc2)CN1C(=O)OCc1cnc2ccccc2c1
18 | 18.1 | 36.2 | O=C(N[C@@H]1C[C@@H](C(=O)NC[C@@H]2CC(Br)=NO2)N(C(=O)OCc2cnc3ccccc3c2)C1)c1cccc(O)c1
19 | 25.8 | 8.8 | O=C(NC[C@@H]1CC(Br)=NO1)[C@@H]1CCN(C(=O)OCc2cnc3ccccc3c2)C1
20 | 5.1 | 2.9 | C[C@H](OC(=O)N1CCC[C@@H]1C(=O)NC[C@@H]1CC(Br)=NO1)c1ccc2ccccc2c1

Row | Ratio [1] | Ratio [2] | SMILES
21 | 41.7 | 25.3 | O=C(NC[C@@H]1CC(Br)=NO1)[C@@H]1C[C@@H](c2cccc(Cl)c2)CN1C(=O)OCc1cnc2ccccc2c1
22 | 11.5 | 9 | C[C@H](OC(=O)N1CCC[C@H]1C(=O)NC[C@@H]1CC(Br)=NO1)c1ccc2ccccc2c1
23 | 23.1 | 10.2 | O=C(NC[C@@H]1CC(Br)=NO1)[C@@H]1C[C@@H](Cc2ccccc2)CN1C(=O)OCc1cnc2ccccc2c1
24 | 11.6 | 14.8 | O=C(NC[C@@H]1CC(Br)=NO1)[C@@H]1C[C@@H](NC(=O)C2(C(=O)O)CCC2)CN1C(=O)OCc1cnc2ccccc2c1
25 | 37.1 | 37.1 | O=C(N[C@@H]1C[C@@H](C(=O)NC[C@@H]2CC(Br)=NO2)N(C(=O)OCc2cnc3ccccc3c2)C1)c1ccccc1O
26 | 6.7 | 7.3 | O=C(NC[C@@H]1CC(Br)=NO1)[C@@H]1C[C@@H](F)CN1C(=O)OCc1cnc2ccccc2c1
27 | 2.4 | 2 | C[C@@]1(C(=O)NC[C@@H]2CC(Br)=NO2)CCCN1C(=O)OCc1cnc2ccccc2c1
28 | 48 | 18.4 | O=C(NC[C@@H]1CC(Br)=NO1)[C@@H]1C[C@@H](c2c[nH]c3ccc(F)cc23)CN1C(=O)OCc1cnc2ccccc2c1
29 | 5.6 | 3.9 | O=C(NC[C@@H]1CC(Br)=NO1)[C@@H]1CCCN1C(=O)OCc1cccc(F)c1
30 | 0.7 | 2.4 | C#CCOC(=O)N1CCC[C@H]1C(=O)NC[C@@H]1CC(Br)=NO1
31 | 22.2 | 12 | O=C(NC[C@@H]1CC(Br)=NO1)[C@@H]1CCCCN1C(=O)OCc1cnc2ccccc2c1
32 | 1.6 | 1.2 | O=C(NC[C@@H]1CC(Br)=NO1)[C@@H]1CCCN1C(=O)OCc1ccccn1
33 | 12 | 2 | O=C(NC[C@@H]1CC(Br)=NO1)[C@@H]1CCCN1C(=O)OCc1ccnc2ccccc12
34 | 7.6 | 6.4 | C#Cc1ccc(COC(=O)N2CCC[C@H]2C(=O)NC[C@@H]2CC(Br)=NO2)cc1
35 | 12 | 15.7 | O=C(N[C@@H]1C[C@@H](C(=O)NC[C@@H]2CC(Br)=NO2)N(C(=O)OCc2cnc3ccccc3c2)C1)c1cnccn1
36 | 7.7 | 10.4 | CO[C@@H]1C[C@@H](C(=O)NC[C@@H]2CC(Br)=NO2)N(C(=O)OCc2cnc3ccccc3c2)C1
37 | 29.5 | 33.8 | O=C(NC[C@@H]1CC(Br)=NO1)[C@@H]1C[C@@H](c2ccccc2O)CN1C(=O)OCc1cnc2ccccc2c1
38 | 24.6 | 25.8 | O=C(N[C@@H]1C[C@@H](C(=O)NC[C@@H]2CC(Br)=NO2)N(C(=O)OCc2cnc3ccccc3c2)C1)c1ccccc1
39 | 0.85 | inactive | Cn1c(COC(=O)N2CCC[C@H]2C(=O)NC[C@@H]2CC(Br)=NO2)nc2ccccc21
